Columns and labels:
Dihydrofolate reductase = target: T1, Dihydrofolate reductase (Homo sapiens, UniProt P00374); test: Inhibitory activity against dihydrofolate reductase in humans
T1 sequence (P00374 whole entry): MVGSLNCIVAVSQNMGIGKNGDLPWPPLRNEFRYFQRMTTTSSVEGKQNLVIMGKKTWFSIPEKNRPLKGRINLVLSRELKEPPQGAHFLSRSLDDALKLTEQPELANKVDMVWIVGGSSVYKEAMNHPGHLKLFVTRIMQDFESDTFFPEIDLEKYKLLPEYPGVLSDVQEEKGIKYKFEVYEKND

[1] = In vitro activity against the amastigote stage of the parasite cultured in mouse fibroblasts (L-6 cells); format: functional, cell-based
How it was run: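 L-6 mouse fibroblasts seeded, infected next day with trypomastigote T. cruzi expressing beta-galactosidase; after two days medium replaced with serial drug dilutions; four-day incubation; chlorophenol red beta-D-galactopyranoside substrate added, absorbance read at 540 nm 2-6 h later to quantify parasite growth; IC50 determined.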

[2] = Selectivity for Trypanosoma cruzi dihydrofolate reductase compared to human dihydrofolate reductase

| Compound | Ki (Dihydrofolate reductase) [µM] | IC50 [1] [µM] | Selectivity [2] |
| --- | --- | --- | --- |
| CCOC(=O)CCCCCN(Cc1cnc2nc(N)nc(N)c2n1)c1ccc(C(=O)NC(CCC(=O)OCC)C(=O)OCC)cc1 (stereo not given) | 0.485 | 53.5 | 8.71 |
| CCOC(=O)CCCN(Cc1cnc2nc(N)nc(N)c2n1)c1ccc(C(=O)NC(CCC(=O)OCC)C(=O)OCC)cc1 (stereo not given) | – | 61 | – |
| Nc1nc(N)c2nc(CN(CCCCCC(=O)O)c3ccc(C(=O)NC(CCC(=O)O)C(=O)O)cc3)cnc2n1 (stereo not given) | 0.00163 | 11.5 | 8.9 |
| Nc1nc(N)c2nc(CN(CCCC(=O)O)c3ccc(C(=O)NC(CCC(=O)O)C(=O)O)cc3)cnc2n1 (stereo not given) | – | > 171 | – |
| CCOC(=O)CCCCN(Cc1cnc2nc(N)nc(N)c2n1)c1ccc(C(=O)NC(CCC(=O)OCC)C(=O)OCC)cc1 (stereo not given) | 0.453 | 38.8 | 9.9 |
| Nc1nc(N)c2nc(CN(CCCCC(=O)O)c3ccc(C(=O)NC(CCC(=O)O)C(=O)O)cc3)cnc2n1 (stereo not given) | 0.00145 | > 167 | 11.1 |
| CN(Cc1cnc2nc(N)nc(N)c2n1)c1ccc(C(=O)N[C@@H](CCC(=O)O)C(=O)O)cc1 [METHOTREXATE] | – | 9.2 | – |

Source: ChEMBL document CHEMBL1131724, “The structure-based design and synthesis of selective inhibitors of Trypanosoma cruzi dihydrofolate reductase” (Bioorg Med Chem Lett, 1999)
